In ChEMBL document CHEMBL1153499, “Synthesis, biological evaluation, and metabolic stability of acrylamide derivatives as novel CCR3 antagonists” (Bioorg Med Chem, 2009):

Experiments:
[1] = Permeability by PAMPA; type: ADME; settings: read-out: permeability
In short: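 PAMPA permeability measured at pH 6.5.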

[2] = Apparent permeability across human Caco-2 cells; type: ADME, cell-based
[3] = AUC (0 to infinity) in mouse at 1 mg/kg, iv; type: ADME, organism-based; parameters: time infinity, dose 1 mg/kg, route intravenous; settings: plasma
[4] = AUC (0 to infinity) in mouse at 3 mg/kg, po; type: ADME, organism-based; parameters: time infinity, dose 3 mg/kg, route oral; settings: plasma
[5] = Tmax in mouse at 3 mg/kg, po; type: ADME, organism-based; parameters: dose 3 mg/kg, route oral; settings: in vivo
[6] = Bioavailability in mouse at 3 mg/kg, po; settings: in vivo
[7] = Volume of distribution at steady state in mouse at 1 mg/kg, iv; type: ADME, organism-based; parameters: dose 1 mg/kg, route intravenous; settings: in vivo, read-out: Vdss

## O=C(NC1CC2CCC(C1)N2Cc1ccc2cc(F)ccc2c1)c1ccccc1-c1ccccc1 (stereo not given)
[1]
  Papp: > 30 ×10⁻⁶ cm/s

## O=C(C=C1CCN(C(=O)c2ccccc2O)CC1)N[C@@H]1CCN(Cc2ccc3cc(F)ccc3c2)C1
[2]
  Papp: 4 ×10⁻⁶ cm/s
[3]
  AUC(0-inf): 190 ng·h/mL
[4]
  AUC(0-inf): 200 ng·h/mL
[5]
  Tmax: 48 min
[6]
  bioavailability: 35%
[7]
  Vd: 9.88 L/kg

## Cc1ccc(C(=O)N2CCC(=CC(=O)N[C@@H]3CCN(Cc4ccc5cc(F)ccc5c4)C3)CC2)c(O)c1
[1]
  Papp: 27.3 ×10⁻⁶ cm/s

## O=C(NC1CC2CCC(C1)N2Cc1ccc2cc(F)ccc2c1)c1cc[n+]([O-])cc1C(=O)N1CCCCC1 (stereo not given)
[1]
  Papp: 4.7 ×10⁻⁶ cm/s

## O=C(C=C1CCN(C(=O)c2ccccc2)CC1)N[C@@H]1CCN(Cc2ccc3cc(F)ccc3c2)C1
[1]
  Papp: 19.9 ×10⁻⁶ cm/s
